Data reported in ChEMBL document CHEMBL1124459, “Activity of aromatic substituted phenylpiperazines lacking affinity for dopamine binding sites in a preclinical test of antipsychotic efficacy” (J Med Chem, 1989).

What was measured:
Rattus norvegicus [1] = organism: Rattus norvegicus; test: (§1) The percent loss of escape responding was determined for the estimated effective dose 50 values for CAR block; type: functional
D(2) dopamine receptor [2] = target: T1, D(2) dopamine receptor (Rattus norvegicus, UniProt P61169); test: Binding affinity against rat Dopamine receptor D2.
T1 sequence (P61169 whole entry): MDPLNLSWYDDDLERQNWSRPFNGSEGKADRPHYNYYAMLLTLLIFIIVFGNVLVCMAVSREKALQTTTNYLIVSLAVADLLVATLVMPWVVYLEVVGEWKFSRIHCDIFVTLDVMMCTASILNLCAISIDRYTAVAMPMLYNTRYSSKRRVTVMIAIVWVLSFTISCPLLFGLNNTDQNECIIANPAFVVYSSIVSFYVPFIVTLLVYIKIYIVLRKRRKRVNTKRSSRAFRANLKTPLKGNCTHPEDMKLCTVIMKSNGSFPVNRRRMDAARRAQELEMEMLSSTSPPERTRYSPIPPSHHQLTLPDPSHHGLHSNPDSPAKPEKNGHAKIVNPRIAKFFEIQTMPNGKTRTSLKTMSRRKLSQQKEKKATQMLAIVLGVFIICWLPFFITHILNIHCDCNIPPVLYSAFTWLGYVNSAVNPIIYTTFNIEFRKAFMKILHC

Rattus norvegicus [3] = test: (§2) Effective dose in blocking conditioned avoidance responding (CAR) in the rat when administered intraperitoneally; type: functional; details: ip
Method in brief: (§3)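 Rats trained on a discrete-trial single-lever conditioned avoidance task, dosed ip and tested at the time of peak effect. Each dose was given to 6–12 rats. CAR reduction and loss of escape responding were recorded.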

[4] = target: T2, Adrenergic receptor alpha-1 (Rattus norvegicus, UniProt P15823+P23944+P43140); test: Binding affinity against rat Alpha-1 adrenergic receptor.; type: protein assay
T2 sequence (P15823 whole entry): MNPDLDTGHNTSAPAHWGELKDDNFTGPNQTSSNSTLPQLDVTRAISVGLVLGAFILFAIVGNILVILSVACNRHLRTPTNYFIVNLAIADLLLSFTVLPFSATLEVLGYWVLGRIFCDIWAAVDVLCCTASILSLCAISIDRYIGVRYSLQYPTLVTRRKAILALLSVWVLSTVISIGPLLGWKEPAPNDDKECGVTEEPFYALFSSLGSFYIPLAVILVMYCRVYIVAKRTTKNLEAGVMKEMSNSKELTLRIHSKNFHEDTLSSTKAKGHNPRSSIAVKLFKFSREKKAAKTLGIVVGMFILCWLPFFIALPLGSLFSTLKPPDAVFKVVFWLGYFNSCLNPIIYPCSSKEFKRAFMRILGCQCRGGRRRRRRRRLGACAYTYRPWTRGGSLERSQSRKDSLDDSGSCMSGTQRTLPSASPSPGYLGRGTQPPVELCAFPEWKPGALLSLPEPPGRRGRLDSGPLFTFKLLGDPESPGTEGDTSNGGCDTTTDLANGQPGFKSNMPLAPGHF
T2 sequence (P23944 whole entry): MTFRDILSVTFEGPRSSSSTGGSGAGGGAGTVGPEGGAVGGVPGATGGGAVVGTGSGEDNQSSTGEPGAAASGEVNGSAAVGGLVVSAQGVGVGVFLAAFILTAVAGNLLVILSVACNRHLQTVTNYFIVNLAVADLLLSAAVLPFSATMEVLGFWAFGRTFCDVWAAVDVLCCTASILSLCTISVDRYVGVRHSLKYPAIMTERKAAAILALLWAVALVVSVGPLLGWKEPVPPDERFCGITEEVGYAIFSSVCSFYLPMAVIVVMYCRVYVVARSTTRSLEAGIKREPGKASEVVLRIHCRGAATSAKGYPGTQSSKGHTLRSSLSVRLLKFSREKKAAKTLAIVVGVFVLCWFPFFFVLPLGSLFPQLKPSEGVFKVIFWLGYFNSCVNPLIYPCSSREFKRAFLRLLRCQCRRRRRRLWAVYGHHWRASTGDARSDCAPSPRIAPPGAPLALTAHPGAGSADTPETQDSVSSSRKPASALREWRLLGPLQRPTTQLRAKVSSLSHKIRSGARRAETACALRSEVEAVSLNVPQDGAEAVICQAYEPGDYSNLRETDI
T2 sequence (P43140 whole entry): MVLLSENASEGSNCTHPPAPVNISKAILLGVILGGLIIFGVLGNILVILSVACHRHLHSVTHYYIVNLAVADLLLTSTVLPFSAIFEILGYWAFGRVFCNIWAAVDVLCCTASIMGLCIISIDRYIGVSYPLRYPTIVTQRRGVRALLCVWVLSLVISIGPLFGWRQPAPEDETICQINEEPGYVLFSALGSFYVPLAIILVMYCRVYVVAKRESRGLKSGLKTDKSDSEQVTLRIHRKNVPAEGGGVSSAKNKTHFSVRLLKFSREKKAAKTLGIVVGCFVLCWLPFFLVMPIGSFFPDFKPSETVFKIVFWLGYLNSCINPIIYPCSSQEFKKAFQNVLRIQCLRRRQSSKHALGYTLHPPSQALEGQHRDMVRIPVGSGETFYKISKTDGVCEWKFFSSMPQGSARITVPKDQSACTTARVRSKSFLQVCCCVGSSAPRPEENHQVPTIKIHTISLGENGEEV

[5] = target: 5-hydroxytryptamine receptor 1B (Rattus norvegicus, UniProt P28564); test: Binding affinity at rat 5-hydroxytryptamine 1B receptor by [3H]5-HT displacement.
Sequence of 5-hydroxytryptamine receptor 1B (P28564 whole entry): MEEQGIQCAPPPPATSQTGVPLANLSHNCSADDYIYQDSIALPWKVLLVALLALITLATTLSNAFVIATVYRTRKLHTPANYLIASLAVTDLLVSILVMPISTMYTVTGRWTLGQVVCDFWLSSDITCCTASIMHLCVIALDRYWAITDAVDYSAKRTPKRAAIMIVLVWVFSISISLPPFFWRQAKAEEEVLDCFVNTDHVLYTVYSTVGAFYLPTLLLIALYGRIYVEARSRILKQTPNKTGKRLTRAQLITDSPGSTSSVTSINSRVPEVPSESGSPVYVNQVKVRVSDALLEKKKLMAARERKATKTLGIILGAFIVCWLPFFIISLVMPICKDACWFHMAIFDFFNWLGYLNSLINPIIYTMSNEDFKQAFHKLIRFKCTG

[6] = target: T3, Serotonin 2 (5-HT2) receptor (Rattus norvegicus, UniProt P30994+P08909+P14842); test: Binding affinity at rat 5-hydroxytryptamine 2 receptor by [3H]ketanserin displacement.; type: protein assay
[7] = target: T4, Serotonin 1 (5-HT1) receptor (Rattus norvegicus, UniProt P28564+P30940+P19327+P28565); test: Inhibition of [3H]5-HT radioligand binding against 5-hydroxytryptamine 1 receptor; type: protein assay
[8] = target: T5, 5-hydroxytryptamine receptor 1A (Rattus norvegicus, UniProt P19327)
T5 sequence (P19327 whole entry): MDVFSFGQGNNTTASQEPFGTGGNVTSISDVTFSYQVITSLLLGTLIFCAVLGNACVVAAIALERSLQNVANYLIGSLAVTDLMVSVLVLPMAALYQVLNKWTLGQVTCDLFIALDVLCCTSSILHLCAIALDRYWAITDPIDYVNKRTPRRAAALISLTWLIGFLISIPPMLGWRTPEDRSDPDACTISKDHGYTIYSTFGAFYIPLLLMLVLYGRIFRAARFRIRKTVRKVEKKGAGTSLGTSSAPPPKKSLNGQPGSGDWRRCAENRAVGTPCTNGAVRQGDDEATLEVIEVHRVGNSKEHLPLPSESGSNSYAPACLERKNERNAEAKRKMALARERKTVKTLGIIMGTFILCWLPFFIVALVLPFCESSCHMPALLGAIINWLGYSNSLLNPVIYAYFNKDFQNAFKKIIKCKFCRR

D(1A) dopamine receptor [9] = target: T6, D(1A) dopamine receptor (Rattus norvegicus, UniProt P18901); test: Binding affinity at rat Dopamine receptor D1 by [3H]SCH-23390 displacement.
T6 sequence (P18901 whole entry): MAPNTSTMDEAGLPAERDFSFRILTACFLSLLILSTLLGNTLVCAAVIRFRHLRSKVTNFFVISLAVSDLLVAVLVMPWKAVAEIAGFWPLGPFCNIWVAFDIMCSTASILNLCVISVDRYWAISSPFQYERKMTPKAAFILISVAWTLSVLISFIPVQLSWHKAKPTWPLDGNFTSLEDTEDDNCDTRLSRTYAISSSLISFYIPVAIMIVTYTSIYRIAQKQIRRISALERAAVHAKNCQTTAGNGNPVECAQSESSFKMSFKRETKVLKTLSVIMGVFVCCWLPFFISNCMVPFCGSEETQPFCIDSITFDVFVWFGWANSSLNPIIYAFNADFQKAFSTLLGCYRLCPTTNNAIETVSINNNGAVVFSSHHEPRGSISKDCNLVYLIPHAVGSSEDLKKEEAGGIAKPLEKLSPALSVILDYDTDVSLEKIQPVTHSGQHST
Method in brief: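 Rat striatal tissue suspended in 20 mM NaHepes without sucrose, at 250 volumes of the tissue weight. Labelled with [3H]SCH-23390 added as a 3 nM solution. Nonspecific binding set with unlabelled SCH-23390 added as a 30 μM solution. Incubated 20 min. Run in duplicate, with one to five concentration–response curves per compound.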

[10] = target: T4, Serotonin 1 (5-HT1) receptor; test: Binding affinity determined in radioreceptor binding assay by using [3H]5-HT radioligand against 5-hydroxytryptamine 1 receptor; type: protein assay
D(1A) dopamine receptor [11] = target: T6, D(1A) dopamine receptor; test: Activity in radioreceptor binding assay by using […] against Dopamine receptor D1
Rattus norvegicus [12] = organism: Rattus norvegicus; test: as §1; type: functional; method in brief: as §3; remark: listed apart in the source
[13] = target: T3, Serotonin 2 (5-HT2) receptor; test: Binding affinity determined in radioreceptor binding assay by using [3H]ketanserin radioligand against 5-hydroxytryptamine 2 receptor; type: protein assay
D(2) dopamine receptor [14] = target: T1, D(2) dopamine receptor; test: Binding affinity determined in radioreceptor binding assay against dopamine receptor D2
D(1A) dopamine receptor [15] = target: T6, D(1A) dopamine receptor
Rattus norvegicus [16] = test: as §2; details: ip

| SMILES | Loss (Rattus norvegicus [1]) | Ki (D(2) dopamine receptor [2]) | ED50 (Rattus norvegicus [3]) | Ki [4] | Ki [5] | Ki [6] | Ki [7] | Ki [8] | Ki (D(1A) dopamine receptor [9]) | also measured |
| --- | --- | --- | --- | --- | --- | --- | --- | --- | --- | --- |
| O=[N+]([O-])c1cccc(N2CCNCC2)c1 | 4.3% | > 1 µM | 5.6 mg/kg | > 1 µM | 0.0336 µM | 0.419 µM | 0.25 µM | ~0.322 µM | > 1 µM |  |
| Fc1cccc(N2CCNCC2)c1 |  | > 1 µM | 3.2 mg/kg | 0.67 µM | 0.0308 µM | > 1 µM | 0.0865 µM | 0.114 µM | > 1 µM |  |
| CCOc1ccccc1N1CCNCC1 | ~1% | 0.144 µM | 3.4 mg/kg | 0.07 µM | 0.0138 µM | 0.774 µM | 0.0426 µM | 0.0091 µM | > 1 µM |  |
| N#Cc1ccccc1N1CCNCC1 | 4.3% | > 1 µM | 5.7 mg/kg | 0.214 µM | 0.0218 µM | > 1 µM | 0.0261 µM | 0.0255 µM | > 1 µM |  |
| CC(C)c1ccccc1N1CCNCC1 |  | 0.111 µM | 5.9 mg/kg | 0.168 µM | 0.00398 µM | 0.19 µM |  | 0.0125 µM |  | Ki [10]: 0.0234 µM; Ki (D(1A) dopamine receptor [11]): > 1 µM; Loss (Rattus norvegicus [12]): 0.1% |
| Fc1ccccc1N1CCNCC1 | 1.6% | > 1 µM | 5.1 mg/kg | 0.373 µM | 0.0289 µM | > 1 µM | 0.0579 µM | 0.043 µM | > 1 µM |  |
| CCCCOc1ccccc1N1CCNCC1 | 0.2% | 0.244 µM | 11.2 mg/kg | 0.139 µM | 0.004 µM | 0.277 µM | 0.0193 µM | 0.0111 µM | > 1 µM |  |
| CCc1ccccc1N1CCNCC1 |  | 0.449 µM | 6.8 mg/kg | 0.096 µM | 0.0082 µM | 0.124 µM |  | 0.0227 µM | > 1 µM | Ki [10]: 0.0171 µM; Loss (Rattus norvegicus [12]): 2.5% |
| COc1ccccc1N1CCNCC1 | 1.8% |  | 5.6 mg/kg | 0.51 µM | 0.0173 µM | > 1 µM | 0.029 µM | 0.0095 µM | > 1 µM |  |
| CC(C)Oc1ccccc1N1CCNCC1 | 0.4% | 0.064 µM | 4.8 mg/kg | 0.084 µM | 0.0069 µM | 0.235 µM | 0.019 µM | 0.0076 µM | > 1 µM |  |
| Cc1ccccc1N1CCNCC1 |  | > 1 µM | > 20 mg/kg | 0.108 µM | 0.0446 µM |  |  | 0.0274 µM | > 1 µM | Ki [10]: 0.0624 µM; Ki [13]: 0.558 µM |
| Clc1ccccc1N1CCNCC1 | 3.1% |  |  |  | 0.0117 µM | > 1 µM |  | 0.0195 µM |  | Ki (D(2) dopamine receptor [14]): > 1 µM; Ki (D(1A) dopamine receptor [15]): > 1 µM; ED50 (Rattus norvegicus [16]): 10.2 mg/kg |
| CCCc1ccccc1N1CCNCC1 |  | 0.379 µM | > 15 mg/kg | 0.117 µM | 0.0159 µM | 0.232 µM |  | 0.0194 µM | > 1 µM | Ki [10]: 0.0349 µM |
| CCCCc1ccccc1N1CCNCC1 |  | 0.841 µM | > 15 mg/kg | 0.0318 µM | 0.0084 µM | 0.204 µM |  | 0.0191 µM | > 1 µM | Ki [10]: 0.0648 µM |
| CCCN(CCC)C1CCc2cccc(O)c2C1 (stereo unspecified) [8-OH-DPAT] |  |  | 0.5 mg/kg |  |  |  |  |  |  |  |
| CN1[C@@H]2CC[C@H]1C[C@@H](OC(=O)C(CO)c1ccccc1)C2 (stereo partly specified) [ATROPINE] |  |  | 3 mg/kg |  |  |  |  |  |  |  |
| Clc1cccc(N2CCNCC2)c1 [CHLOROPHENYLPIPERAZINE] | 1.5% | > 1 µM | 2.4 mg/kg | 0.236 µM | 0.0044 µM | 0.04 µM | 0.025 µM | 0.023 µM | > 1 µM |  |
| CN(C)CCCN1c2ccccc2Sc2ccc(Cl)cc21 [CHLORPROMAZINE] | 0.2% |  | 1.8 mg/kg |  |  |  |  |  |  |  |
| CN1CCN(C2=Nc3cc(Cl)ccc3Nc3ccccc32)CC1 [CLOZAPINE] | 12.6% |  |  |  |  |  |  |  |  |  |
| COC(=O)[C@H]1[C@@H](OC(=O)c2ccccc2)C[C@@H]2CC[C@H]1N2C [COCAINE] |  |  | 10 mg/kg |  |  |  |  |  |  |  |
| CNCCCN1c2ccccc2CCc2ccccc21 [DESIPRAMINE] |  |  | 20 mg/kg |  |  |  |  |  |  |  |
| CN1C(=O)CN=C(c2ccccc2)c2cc(Cl)ccc21 [DIAZEPAM] |  |  | 10 mg/kg |  |  |  |  |  |  |  |
| O=C(CCCN1CCC(O)(c2ccc(Cl)cc2)CC1)c1ccc(F)cc1 [HALOPERIDOL] | 1.7% |  |  |  |  |  |  |  |  |  |
| CCN(CC)C(=O)[C@@H]1C=C2c3cccc4[nH]cc(c34)C[C@H]2N(C)C1 [LYSERGIDE] |  |  | 0.32 mg/kg |  |  |  |  |  |  |  |
| Clc1cncc(N2CCNCC2)n1 [MK-212] | 19% | > 1 µM | 2.8 mg/kg | 0.913 µM | 0.178 µM | > 1 µM |  | 0.202 µM | > 1 µM | Ki [10]: 0.844 µM |
| c1ccc(C2(N3CCCCC3)CCCCC2)cc1 [PHENCYCLIDINE] |  |  | 1 mg/kg |  |  |  |  |  |  |  |
| c1ccc(N2CCNCC2)cc1 [PHENYLPIPERAZINE] | 6% | > 1 µM | 2.7 mg/kg | 0.794 µM | 0.0633 µM | 0.668 µM | 0.149 µM | 0.149 µM | > 1 µM |  |
| CSc1ccc2c(c1)N(CCC1CCCCN1C)c1ccccc1S2 (stereo unspecified) [THIORIDAZINE] | 7.3% |  | 9.7 mg/kg |  |  |  |  |  |  |  |
| CN1CCN(CCCN2c3ccccc3Sc3ccc(C(F)(F)F)cc32)CC1 [TRIFLUOPERAZINE] | 1.2% |  | 0.52 mg/kg |  |  |  |  |  |  |  |
